Test results as given in ChEMBL document CHEMBL6127097, “Structure-Guided Discovery of cis-Hexahydro-pyrido-oxazinones as Reversible, Drug-like Monoacylglycerol Lipase Inhibitors” (J Med Chem, 2024).
≈ marks a conversion by molar mass, not a printed value. Calls of active or inactive are those of the source. The calls are words filed in the database; no cut-off is given here.

Assays:
[1] = Clearance in Wistar rat at 1 mg/kg, iv measured upto 24 hrs by LC-MS/MS analysis; assay type: ADME, organism-based; conditions: in vivo
Method in brief: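 Male Wistar rats (N = 3 per group) received a single dose. The i.v. dose was 1 mg/kg in NMP/0.9% NaCl 30:70. The p.o. dose was 5 mg/kg in NMP/HPMC/diisooctyl sulfosuccinate 10:90. Blood was taken into K2EDTA from 0.083 (i.v.) or 0.25 h to 24 h. Plasma was assayed by LC-MS/MS and analysed non-compartmentally.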

[2] = Ratio of drug concentration in Wistar rat brain to plasma at 10 mg/kg, ip measured upto 7 hrs by LC-MS/MS analysis; assay type: ADME, organism-based
Method in brief: (§1)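 Male Wistar rats, single dose. i.v. in NMP/0.9% NaCl 30:70; p.o. and i.p. in NMP/HPMC/diisooctyl sulfosuccinate 10:90; 3 per i.v./p.o. group, 6 i.p. K2EDTA plasma sampled 0.083–7 h, plus 24 h for i.v./p.o.; brain and CSF at 1, 2, 7 h (i.p. only). LC-MS/MS, noncompartmental analysis.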

[3] = Clearance in mouse hepatocytes assessed per 10 million cells; assay type: ADME, cell-based, Hepatocyte; conditions: read-out: CLH
[4] = Aqueous solubility of compound in phosphate buffer at pH 6.5 by HPLC or MS/MS analysis; assay type: physicochemical; conditions: buffer
Method in brief: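 Lyophilization solubility assay (LYSA) starting from a 10 mM DMSO stock. DMSO was removed by centrifugal vacuum evaporation, then 0.05 M phosphate buffer pH 6.5 was added and samples sonicated. Filtrates were analysed by MS/MS and/or HPLC against a 4- to 7-point calibration curve.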

[5] = molecular target: CYP3A4 (Homo sapiens, UniProt P08684); test: Inhibition of CYP3A4 (unknown origin) at 10 uM relative to control; assay type: ADME
[6] = Brain-polar-lipids/water distribution coefficient, LIMBA logD brain of the compound at pH 7.4 incubated for 8 hrs by LIMBA
[7] = Average drug concentration in mouse plasma at 30 mg/kg, ip measured after 24 hrs; assay type: ADME, organism-based; conditions: in vivo
Method in brief: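 In a time course, mice were injected i.p. with 30 mg/kg in NaCl/DMSO/Tween 80 (80/10/10). Average plasma levels were determined at the stated time points over 24 h.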

[8] = Chemical stability at pH 1 incubated for 2 hrs; assay type: physicochemical; conditions: buffer, pH 1, 2 h
Method in brief: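 Compound was held in aqueous buffer at the stated pH for 2 h at 37 °C.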

[9] = Drug concentration in mouse CSF at 30 mg/kg, ip measured after 16 hrs; assay type: ADME, organism-based, Cerebrospinal fluid; conditions: read-out: Ct
[10] = molecular target: Voltage-gated inwardly rectifying potassium channel KCNH2 (Homo sapiens, UniProt Q12809); test: Inhibition of human ERG expressed in CHO cells by automated patch clamp method; assay type: toxicity, cell-based
[11] = Clearance in human microsomes; assay type: ADME, Microsome
[12] = Unbound brain to plasma partition coefficient of compound in Wistar rat at 10 mg/kg, ip measured upto 7 hrs by LC-MS/MS analysis; assay type: ADME, organism-based; conditions: read-out: K(p,uu,brain); method in brief: as §1
[13] = Half-life in Wistar rat at 1 mg/kg, iv measured upto 24 hrs by LC-MS/MS analysis; assay type: ADME, organism-based; conditions: in vivo; method in brief: as §1
[14] = tested on: Mus musculus; test: Antiinflammatory activity in LPS-induced CD-1 mouse neuroinflammation model assessed as decrease in brain IL-1beta mRNA expression at 30 mg/kg, ip measured after 6 hrs by qRT-PCR analysis; assay type: functional, organism-based
Method in brief: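 CD-1 mice received NaCl + vehicle, LPS (5 mg/kg) + vehicle, or LPS + inhibitor at 30 mg/kg i.p. The vehicle was NaCl/DMSO/Tween 80, 80/10/10. Mice were killed 6 h after compound dosing. LCN2 and IL1b mRNA in cortical brain lysates were quantified by droplet digital qRT-PCR.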

[15] = tested on: Mus musculus; test: Upregulation of brain 2-AG level in mouse at 30 mg/kg, ip measured after 8 to 24 hrs; assay type: functional, organism-based; conditions: time 8-24 hrs
Method in brief: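 Male-unspecified mice received a single i.p. dose of 30 mg/kg. The vehicle was NaCl/DMSO/TW80 (80/10/10): the drug was dissolved in equal parts DMSO and TW80, then diluted with 8 parts normal saline. Brain 2-AG levels were followed over 24 h after dosing and measured by LC/MS in brain extracts.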

[16] = molecular target: T1, Monoglyceride lipase (Mus musculus) (UniProt O35678); test: In vivo receptor occupancy at MAGL receptor in mouse at 3 mg/kg, ip measured after 4 hrs; assay type: functional, organism-based
T1 sequence (whole entry): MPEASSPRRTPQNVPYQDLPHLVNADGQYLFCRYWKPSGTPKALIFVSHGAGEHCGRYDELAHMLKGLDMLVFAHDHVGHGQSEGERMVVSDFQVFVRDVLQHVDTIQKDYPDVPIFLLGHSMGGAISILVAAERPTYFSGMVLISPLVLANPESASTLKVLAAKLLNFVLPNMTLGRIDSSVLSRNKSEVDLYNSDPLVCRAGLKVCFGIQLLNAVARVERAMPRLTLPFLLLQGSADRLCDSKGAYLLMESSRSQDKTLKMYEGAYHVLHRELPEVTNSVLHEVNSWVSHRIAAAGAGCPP

[17] = molecular target: T2, Monoglyceride lipase (Rattus norvegicus) (UniProt Q8R431); test: Binding affinity to rat MAGL assessed as dissociation rate constant by SPR analysis
T2 sequence (whole entry): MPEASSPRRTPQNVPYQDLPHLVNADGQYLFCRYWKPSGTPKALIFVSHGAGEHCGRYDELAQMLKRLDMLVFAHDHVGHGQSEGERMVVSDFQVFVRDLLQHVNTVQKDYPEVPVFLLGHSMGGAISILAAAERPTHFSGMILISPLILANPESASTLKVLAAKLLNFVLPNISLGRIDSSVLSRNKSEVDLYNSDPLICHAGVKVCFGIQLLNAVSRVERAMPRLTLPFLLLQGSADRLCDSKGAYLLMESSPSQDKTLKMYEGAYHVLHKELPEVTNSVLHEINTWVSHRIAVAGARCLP
Method in brief: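 Human or rat MAGL was immobilized by amine coupling without ethanolamine quenching. Runs were done at 18 °C in 10 mM HEPES, 150 mM NaCl, 0.05% P20, 50 µM EDTA, pH 7.4, with 1% DMSO. Single-cycle kinetics used five concentrations, top 1 µM in 2-fold steps, at 30 µL/min, giving kon, koff and Kd.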

[18] = tested on: Mus musculus; test: Upregulation of brain 2-AG level in ip dosed mouse measured after 4 hrs; assay type: functional, organism-based; conditions: dose 3-30 mg/kg
Method in brief: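 Mice dosed i.p. in NaCl/DMSO/TW80 (80/10/10): 3, 10 or 30 mg/kg with sacrifice at 4 h, or 30 mg/kg over a 24 h time course. Brain extract 2-AG and AA were measured by LC/MS.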

Chain of CYP3A4 (P08684 whole entry): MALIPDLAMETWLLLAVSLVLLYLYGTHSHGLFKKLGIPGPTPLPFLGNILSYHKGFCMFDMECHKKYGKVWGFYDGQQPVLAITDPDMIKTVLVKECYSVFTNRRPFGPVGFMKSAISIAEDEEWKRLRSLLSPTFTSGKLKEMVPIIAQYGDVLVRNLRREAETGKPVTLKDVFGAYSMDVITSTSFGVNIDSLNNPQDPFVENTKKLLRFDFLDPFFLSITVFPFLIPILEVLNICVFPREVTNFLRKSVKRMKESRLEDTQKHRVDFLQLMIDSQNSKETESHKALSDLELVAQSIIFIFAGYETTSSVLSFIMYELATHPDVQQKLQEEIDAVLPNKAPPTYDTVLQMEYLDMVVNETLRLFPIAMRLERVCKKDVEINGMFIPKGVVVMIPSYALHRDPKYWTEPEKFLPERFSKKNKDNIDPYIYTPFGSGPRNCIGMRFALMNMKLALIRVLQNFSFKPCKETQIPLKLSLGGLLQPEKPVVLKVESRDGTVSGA
Chain of Voltage-gated inwardly rectifying potassium channel KCNH2 (Q12809 whole entry): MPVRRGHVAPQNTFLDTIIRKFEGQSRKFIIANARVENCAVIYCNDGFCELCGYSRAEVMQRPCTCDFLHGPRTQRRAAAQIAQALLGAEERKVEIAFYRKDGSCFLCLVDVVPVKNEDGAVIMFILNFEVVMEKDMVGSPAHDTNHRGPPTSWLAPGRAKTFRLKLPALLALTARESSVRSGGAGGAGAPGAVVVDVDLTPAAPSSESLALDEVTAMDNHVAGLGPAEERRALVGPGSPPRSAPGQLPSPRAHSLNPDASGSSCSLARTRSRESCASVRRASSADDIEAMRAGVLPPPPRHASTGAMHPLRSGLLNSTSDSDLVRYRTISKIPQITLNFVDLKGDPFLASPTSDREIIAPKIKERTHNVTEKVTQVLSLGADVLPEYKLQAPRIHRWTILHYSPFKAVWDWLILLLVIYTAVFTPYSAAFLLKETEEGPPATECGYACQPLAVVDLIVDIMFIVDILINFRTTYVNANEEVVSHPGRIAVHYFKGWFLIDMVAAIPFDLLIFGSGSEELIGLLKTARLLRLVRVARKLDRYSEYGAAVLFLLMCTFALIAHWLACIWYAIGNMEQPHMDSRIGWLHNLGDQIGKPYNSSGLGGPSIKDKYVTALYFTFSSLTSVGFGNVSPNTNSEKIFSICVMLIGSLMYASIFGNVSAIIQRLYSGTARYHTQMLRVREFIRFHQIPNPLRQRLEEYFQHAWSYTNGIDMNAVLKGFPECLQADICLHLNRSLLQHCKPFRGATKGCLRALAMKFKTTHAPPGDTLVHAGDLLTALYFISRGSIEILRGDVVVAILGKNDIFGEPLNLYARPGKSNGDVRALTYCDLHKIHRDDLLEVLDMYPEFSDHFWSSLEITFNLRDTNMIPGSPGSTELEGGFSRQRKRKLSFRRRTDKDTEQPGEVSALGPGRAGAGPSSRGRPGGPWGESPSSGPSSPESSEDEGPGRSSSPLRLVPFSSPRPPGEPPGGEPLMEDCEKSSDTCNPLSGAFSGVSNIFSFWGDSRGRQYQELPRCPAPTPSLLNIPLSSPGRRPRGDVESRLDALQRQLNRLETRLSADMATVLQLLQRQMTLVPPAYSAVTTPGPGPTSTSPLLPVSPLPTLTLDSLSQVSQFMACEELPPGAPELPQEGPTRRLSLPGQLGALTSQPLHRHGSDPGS

SMILES	clearance [1]	Kp at 7 h [2]	hepatocyte CLint [3]	solubility [4]	inhibition at 10 µM [5]	LIMBA logD brain at 8 h [6]	Cave [7]	Stability [8]	concentration at 16 h [9]	IC50 [10]	microsomal CLint [11]	Kp uu at 7 h [12]	half-life [13]	Activity [14]	Activity [15]	Activity [16]	K [17]	Activity [18]
O=C1CO[C@H]2CCN(C(=O)N3CCC(Cc4ccc(C(F)(F)F)cc4)CC3)C[C@H]2N1 [listing 1 of 2 here]	4.6 mL/min/kg	1.1	8.9 µL/min/1e6 cells	231 µg/mL (≈ 543 µM)	-195%	1.8	100 nM	Stable	48 nM	7.7 µM	< 10 µL/min/mg	0.53	5.1 h	–	–	–	–	–
O=C1CO[C@H]2CCN(C(=O)N3CCC(Cc4ccc(C(F)(F)F)cc4)CC3)C[C@H]2N1 [listing 2 of 2 here]	–	–	–	–	–	–	–	–	–	–	–	–	–	Active	inactive	49%	16.8 10^-3/s	Dose-Dependent Effect
